Cleavage rate, MIC and Transport rate data for 15 compounds are collected here from ChEMBL document CHEMBL1124925, “Anticandidal properties of N3-(4-methoxyfumaroyl)-L-2,3-diaminopropanoic acid oligopeptides” (1990).

In brackets after ≈: the same amount, converted by molar mass. Non-standard residues stand in square brackets, D forms with d. Residues, ends and D or L forms follow the SMILES beside them. *: point of attachment. Fumaryl(OMe) = COC(=O)/C=C/C(=O)*; Dap = NC[C@H](N)C(=O)O

For assay [1], the system named is Candida albicans. In words: Tested for its intracellular cleavage rate in Candida albicans ATCC 26278. The format is functional. The method, boiled down: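 Cell-free extract came from cells grown overnight on Sabouraud medium at 30 °C with vigorous shaking. Cells were washed and extracted in 0.05 M phosphate buffer, pH 6.5; protein was measured by Lowry (Layne modification). Peptides at 200 μM in 0.005 M phosphate buffer were incubated with extract at 30 °C for 30 min. Samples were taken every 10 min and released amino acid was measured by Cd-ninhydrin.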

The subject of assay [2] is Candida albicans. In words: In vitro antifungal activity against Candida albicans ATCC 26278. The format is functional. The method, boiled down: (§1)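 MIC by serial dilution in liquid YNB medium containing sodium glutamate, inoculated at 10^4 cells/mL; growth read turbidimetrically at 660 nm after 24 h at 30 °C. Strains were 16 fresh clinical isolates collected at the Medical Academy of Gdansk plus standard strain ATCC 26278.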

The test system of assay [3] is Candida albicans. In words: In vitro antifungal activity against 16 clinical strains of Candida albicans. The format is functional. The method, boiled down: as §1
Assay [4] relates to Saccharomyces cerevisiae. In words: In vitro antifungal activity against Saccharomyces cerevisiae ATCC 9763. Type of assay: functional.
The subject of assay [5] is Candida epidermidis. In words: In vitro antifungal activity against Candida epidermidis OBS 6023.
Assay [6] deals with Candida albicans. In words: Tested for its rate of transport in Candida albicans ATCC 26278. The format is functional.
Assay [7] relates to Saccharomyces cerevisiae. In words: Tested in vitro for antifungal activity against Saccharomyces cerevisiae ATCC 9763. Type of assay: functional.
Assay [8] concerns Saccharomyces cerevisiae. Nature of the assay: In vitro for antifungal activity against Saccharomyces cerevisiae ATCC 9763. The format is functional.
For assay [9], the system named is Candida epidermidis. In words: In vitro antifungal activity against Candida epidermidis OBS 6023. This is another data set of the same source.

In the case of `COC(=O)/C=C/C(=O)NC[C@H](NC(=O)[C@@H](N)CCSC)C(=O)N[C@@H](CCSC)C(=O)O`, the Cleavage rate in the assay on Candida albicans [1] was found to be 4.8 nM/min/mg. Besides, the MIC (usually the lowest concentration found to suppress growth) in the assay on Candida albicans [2] was found to be 0.3 µg/mL (≈ 0.627 µM); in the assay with Candida albicans [3], 0.15 µg/mL (≈ 0.313 µM); against Saccharomyces cerevisiae [4], 50 µg/mL (≈ 104 µM); with Candida epidermidis [5] it was 110 µg/mL (≈ 230 µM).

In turn, `COC(=O)/C=C/C(=O)NC[C@H](NC(=O)[C@H](N)CCSC)C(=O)N[C@H](CCSC)C(=O)O` gave a Transport rate in the assay with Candida albicans [6] of 2 nM/min/mg.

In turn, `COC(=O)/C=C/C(=O)NC[C@H](NC(=O)[C@H](CCSC)NC(=O)[C@@H](N)CCSC)C(=O)O` returned a Cleavage rate with Candida albicans [1] of 4.9 nM/min/mg. Further, the MIC against Candida albicans [2] came to 0.25 µg/mL (≈ 0.522 µM); in the assay with Candida albicans [3] it was 0.1 µg/mL (≈ 0.209 µM); in the assay with Saccharomyces cerevisiae [7] it was 37.5 µg/mL (≈ 78.4 µM); against Candida epidermidis [5], 125 µg/mL (≈ 261 µM).

`CCC[C@H](NC(=O)[C@@H](N)CCCCN)C(=O)N[C@@H](CNC(=O)/C=C/C(=O)OC)C(=O)O`: in the assay on Candida albicans [1], the Cleavage rate was determined as 51 nM/min/mg. Moreover, the MIC with Candida albicans [2] is 0.025 µg/mL (≈ 0.0564 µM); against Candida albicans [3], 0.01 µg/mL (≈ 0.0225 µM); against Candida epidermidis [5], 125 µg/mL (≈ 282 µM).

For `CCC[C@H](NC(=O)[C@H](CNC(=O)/C=C/C(=O)OC)NC(=O)[C@@H](N)CCC)C(=O)O`, in the assay with Candida albicans [1], the Cleavage rate amounted to 8.9 nM/min/mg. The MIC was determined as 0.05 µg/mL (≈ 0.121 µM) against Candida albicans [2], 0.01 µg/mL (≈ 0.0241 µM) with Candida albicans [3], 50 µg/mL (≈ 121 µM) in the assay on Saccharomyces cerevisiae [8] and 125 µg/mL (≈ 302 µM) in the assay on Candida epidermidis [5]. This compound also registered a Transport rate in the assay on Candida albicans [6] of 2.9 nM/min/mg.

`COC(=O)/C=C/C(=O)NC[C@H](N)C(=O)N[C@@H](CCSC)C(=O)N[C@@H](C)C(=O)O`: in the assay with Candida albicans [1], the Cleavage rate stood at 4.9 nM/min/mg. The MIC in the assay on Candida albicans [2] was determined as 0.25 µg/mL (≈ 0.597 µM); with Candida albicans [3] it was 0.1 µg/mL (≈ 0.239 µM); against Saccharomyces cerevisiae [4] it was 15 µg/mL (≈ 35.8 µM); against Candida epidermidis [5], 50 µg/mL (≈ 119 µM).

Regarding `COC(=O)/C=C/C(=O)NC[C@H](NC(=O)[C@@H](CCSC)NC(=O)[C@@H](CCSC)NC(=O)[C@@H](N)CNC(=O)/C=C/C(=O)OC)C(=O)O`, the Transport rate in the assay on Candida albicans [6] stood at 1.2 nM/min/mg.

On to `COC(=O)/C=C/C(=O)NC[C@H](NC(=O)[C@H](CCSC)NC(=O)[C@H](CCSC)NC(=O)[C@@H](N)CNC(=O)/C=C/C(=O)OC)C(=O)O`, for which, in the assay on Candida albicans [1], the Cleavage rate was 5.8 nM/min/mg. Moreover, the MIC against Candida albicans [2] worked out at 0.25 µg/mL (≈ 0.369 µM); in the assay with Candida albicans [3] it was 0.25 µg/mL (≈ 0.369 µM); in the assay on Saccharomyces cerevisiae [4], 75 µg/mL (≈ 111 µM); in the assay on Candida epidermidis [5] it was 75 µg/mL (≈ 111 µM).

For the compound `CCC[C@H](NC(=O)[C@@H](N)CCSC)C(=O)N[C@@H](CNC(=O)/C=C/C(=O)OC)C(=O)O`, in the assay with Candida albicans [1], the Cleavage rate came out at 17.3 nM/min/mg. Also, the minimum inhibitory concentration (MIC) came to 0.125 µg/mL (≈ 0.28 µM) in the assay with Candida albicans [2], 0.05 µg/mL (≈ 0.112 µM) against Candida albicans [3], 7.5 µg/mL (≈ 16.8 µM) with Saccharomyces cerevisiae [4] and 130 µg/mL (≈ 291 µM) against Candida epidermidis [5].

The compound `COC(=O)/C=C/C(=O)NC[C@H](NC(=O)[C@H](C)NC(=O)[C@@H](N)CCSC)C(=O)O` displayed a Cleavage rate with Candida albicans [1] of 15.2 nM/min/mg. The MIC against Candida albicans [2] was determined as 0.75 µg/mL (≈ 1.79 µM); with Candida albicans [3], 0.25 µg/mL (≈ 0.597 µM); with Saccharomyces cerevisiae [4], 7.5 µg/mL (≈ 17.9 µM); in the assay on Candida epidermidis [5], 125 µg/mL (≈ 299 µM).

`COC(=O)/C=C/C(=O)NC[C@H](NC(=O)[C@H](C)N)C(=O)N[C@@H](C)C(=O)O` showed a Cleavage rate in the assay on Candida albicans [1] of 5.4 nM/min/mg. Moreover, the MIC turned out to be 0.75 µg/mL (≈ 2.09 µM) against Candida albicans [2], 0.25 µg/mL (≈ 0.698 µM) in the assay on Candida albicans [3], 37.5 µg/mL (≈ 105 µM) against Saccharomyces cerevisiae [4] and 80 µg/mL (≈ 223 µM) against Candida epidermidis [5]. The same compound registered a Transport rate with Candida albicans [6] of 0.9 nM/min/mg.

As for `COC(=O)/C=C/C(=O)NC[C@H](NC(=O)[C@H](CNC(=O)/C=C/C(=O)OC)NC(=O)[C@@H](N)CCSC)C(=O)O`, the Cleavage rate in the assay with Candida albicans [1] was 10 nM/min/mg. In addition, the MIC in the assay on Candida albicans [2] is 0.75 µg/mL (≈ 1.37 µM); with Candida albicans [3], 0.25 µg/mL (≈ 0.458 µM); against Saccharomyces cerevisiae [4], 150 µg/mL (≈ 275 µM); in the assay on Candida epidermidis [5], 125 µg/mL (≈ 229 µM).

`COC(=O)/C=C/C(=O)NCC(N)C(=O)N[C@@H](CCSC)C(=O)N[C@@H](CNC(=O)/C=C/C(=O)OC)C(=O)O` (some centres undefined): the Cleavage rate in the assay with Candida albicans [1] amounted to 3 nM/min/mg. In addition, the MIC with Candida albicans [2] turned out to be 0.75 µg/mL (≈ 1.37 µM); against Candida albicans [3], 0.25 µg/mL (≈ 0.458 µM); against Saccharomyces cerevisiae [4], 150 µg/mL (≈ 275 µM); in the assay on Candida epidermidis [5] it was 75 µg/mL (≈ 137 µM). This compound also showed a Transport rate with Candida albicans [6] of 1.4 nM/min/mg.

In turn, `COC(=O)/C=C/C(=O)NC[C@H](NC(=O)[C@H](CCSC)NC(=O)[C@H](CCSC)NC(=O)[C@H](CCSC)NC(=O)[C@@H](N)CCSC)C(=O)O` (H-MMMM[Dap](Fumaryl(OMe))-OH) showed a Cleavage rate with Candida albicans [1] of 18.6 nM/min/mg. Also, the MIC in the assay with Candida albicans [2] stood at 0.5 µg/mL (≈ 0.675 µM); against Candida albicans [3] it was 0.25 µg/mL (≈ 0.337 µM); with Saccharomyces cerevisiae [4], 37.5 µg/mL (≈ 50.6 µM); against Candida epidermidis [9], 75 µg/mL (≈ 101 µM).

As to `COC(=O)/C=C/C(=O)NC[C@H](NC(=O)[C@H](CCSC)NC(=O)[C@H](CCSC)NC(=O)[C@@H](N)CCSC)C(=O)O` (H-MMM[Dap](Fumaryl(OMe))-OH), the Cleavage rate in the assay with Candida albicans [1] stood at 23.7 nM/min/mg. Besides, the MIC is 0.75 µg/mL (≈ 1.23 µM) against Candida albicans [2], 0.25 µg/mL (≈ 0.41 µM) against Candida albicans [3], 100 µg/mL (≈ 164 µM) against Saccharomyces cerevisiae [4] and 75 µg/mL (≈ 123 µM) in the assay with Candida epidermidis [5].
